{"data": "Published values from different studies", "target": "Serine/threonine-protein kinase D3 (PRKD3, Homo sapiens, UniProt O94806)", "One construct used (O94806 1-890)": "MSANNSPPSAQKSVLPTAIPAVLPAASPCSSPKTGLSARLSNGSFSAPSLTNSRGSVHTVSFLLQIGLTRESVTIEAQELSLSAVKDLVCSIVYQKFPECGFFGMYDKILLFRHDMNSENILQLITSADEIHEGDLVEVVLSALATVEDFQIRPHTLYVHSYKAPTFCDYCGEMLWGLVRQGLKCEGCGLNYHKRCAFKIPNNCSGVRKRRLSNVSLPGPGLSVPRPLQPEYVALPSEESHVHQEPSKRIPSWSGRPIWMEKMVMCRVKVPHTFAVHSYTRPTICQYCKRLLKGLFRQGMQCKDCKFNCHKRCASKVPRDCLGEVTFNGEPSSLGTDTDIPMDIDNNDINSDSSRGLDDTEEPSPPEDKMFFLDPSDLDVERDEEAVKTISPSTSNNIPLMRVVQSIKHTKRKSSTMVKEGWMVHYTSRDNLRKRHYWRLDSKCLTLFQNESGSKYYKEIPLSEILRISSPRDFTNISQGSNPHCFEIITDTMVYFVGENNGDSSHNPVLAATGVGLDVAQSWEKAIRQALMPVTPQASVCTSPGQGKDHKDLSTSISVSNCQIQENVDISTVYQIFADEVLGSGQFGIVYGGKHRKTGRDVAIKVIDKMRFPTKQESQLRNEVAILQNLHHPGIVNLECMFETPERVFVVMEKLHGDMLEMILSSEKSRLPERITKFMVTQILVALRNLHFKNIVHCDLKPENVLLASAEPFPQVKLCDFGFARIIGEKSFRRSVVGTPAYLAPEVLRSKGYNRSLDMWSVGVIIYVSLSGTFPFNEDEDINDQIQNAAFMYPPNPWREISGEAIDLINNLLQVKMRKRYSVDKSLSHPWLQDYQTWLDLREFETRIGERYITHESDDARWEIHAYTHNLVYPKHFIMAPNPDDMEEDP", "note": "Protocols differ between the studies behind these lines."}
{"Structure (SMILES)": "Cc1nc(Cc2cccc(C(F)(F)F)c2)sc1-c1ccc(C(N)=O)nc1", "observed": "cell-free assay", "method": "competition with immobilised ligand", "concentration": "1 µM", "measurement": "remaining binding", "result": "97%"}
{"Structure (SMILES)": "CCOc1cc(-c2nncn2C)ccc1Nc1ncc2cc(C)nc(NCC(C)(C)C)c2n1", "observed": "enzyme activity", "action": "inhibitor", "method": "FRET", "concentration": "1 µM", "measurement": "inhibition", "result": "< 15%"}
{"Structure (SMILES)": "CNc1cc(Oc2cc(C(=O)Nc3cc(N4CCN(C)CC4)cc(C(F)(F)F)c3)ccc2C)ncn1", "observed": "target engagement in cells", "action": "inhibitor", "method": "chemoproteomics", "cell line": "Huh-7", "concentration": "1 µM", "measurement": "inhibition", "result": "-19.8%"}
{"Structure (SMILES)": "COc1cc2ncnc(Nc3ccc(Oc4ccccc4)c(C)c3C)c2cc1OC", "observed": "enzyme activity", "action": "inhibitor", "concentration": "1 µM", "measurement": "inhibition", "result": "8%"}
{"Structure (SMILES)": "CSc1cccnc1N1CCN(Cc2nc3ccccc3[nH]2)CC1", "observed": "cell-free assay", "method": "competition with immobilised ligand", "concentration": "1 µM", "measurement": "remaining binding", "result": "100%"}
{"Structure (SMILES)": "CC1(C)NC(=O)c2[nH]c3c(Cl)c(Cl)ccc3c2C1C#N (centres unmarked)", "observed": "thermal stability", "method": "DSF", "concentration": "10 µM", "measurement": "ΔTm", "result": "0.8 °C"}
{"Structure (SMILES)": "O=C(Nc1cnn(-c2csc(C(=O)NC3COC3)c2)c1)Nc1c(F)cccc1Cl", "observed": "enzyme activity", "action": "inhibitor", "concentration": "5 µM", "measurement": "remaining activity", "result": "105%"}
{"Structure (SMILES)": "COc1cc(Nc2c(C#N)cnc3cc(OCCCN4CCN(C)CC4)c(OC)cc23)c(Cl)cc1Cl", "observed": "cell-free assay", "concentration": "0.5 µM", "measurement": "remaining signal", "result": "42.2%"}
{"Structure (SMILES)": "Cn1c2c(c3ccc(Cl)c(Cl)c31)C(C#N)C1(CCNCC1)NC2=O (racemic)", "observed": "thermal stability", "method": "DSF", "concentration": "10 µM", "measurement": "ΔTm", "result": "2.9 °C"}
{"Structure (SMILES)": "CC(C)(O)[C@H]1CC[C@H](Nc2ccc3ncc(-c4cccc(C(F)(F)F)c4)n3n2)CC1", "observed": "enzyme activity", "action": "inhibitor", "concentration": "1 µM", "measurement": "remaining activity", "result": "91.2%"}
{"Structure (SMILES)": "Cc1ccc(C(=O)Nc2ccc(CN3CCN(C)CC3)c(C(F)(F)F)c2)cc1C#Cc1cnc2cccnn12", "observed": "enzyme activity", "action": "inhibitor", "concentration": "23.5 nM", "measurement": "remaining activity", "result": "100%"}
{"Structure (SMILES)": "CN1CCC2(CC1)NC(=O)c1c(c3ccc(Cl)c(Cl)c3n1C)C2C#N (racemic)", "observed": "thermal stability", "method": "DSF", "concentration": "10 µM", "measurement": "ΔTm", "result": "2 °C"}
{"Structure (SMILES)": "O=C1Nc2ccc(Cl)cc2C1=Cc1cc(Cl)c(O)c(Cl)c1", "observed": "cell-free assay", "concentration": "0.5 µM", "measurement": "remaining signal", "result": "80.7%"}
{"Structure (SMILES)": "CCCCN(CCCC)C(=O)CN1C[C@@H](c2cc(OC)c3c(c2)OCO3)[C@H](C(=O)O)[C@H]1CC(C)(C)CCC", "observed": "cell-free assay", "method": "competition with immobilised ligand", "concentration": "1 µM", "measurement": "remaining binding", "result": "100%"}
{"Structure (SMILES)": "COc1cc2ncnc(Nc3ccc(F)c(Cl)c3)c2cc1OCCCN1CCOCC1", "observed": "cell-free assay", "concentration": "0.5 µM", "measurement": "remaining signal", "result": "76.3%"}
{"Structure (SMILES)": "CC(C)CC(=O)N1CCc2nc(-c3ccc(Br)cc3)nc(N(C)Cc3ccccc3)c2C1", "observed": "cell-free assay", "method": "competition with immobilised ligand", "concentration": "0.1 µM", "measurement": "remaining binding", "result": "100%"}
{"Structure (SMILES)": "CCCCNc1ncc2c(-c3ccc(F)cc3)nn(C[C@H]3CC[C@H](N)CC3)c2n1", "observed": "target engagement in cells", "action": "inhibitor", "method": "chemoproteomics", "concentration": "20 mM", "measurement": "inhibition", "result": "48.7%"}
{"Structure (SMILES)": "CN(C)CC#Cc1ccc(OCCCc2sc(N3CCc4cccc(C(=O)Nc5nc6ccccc6s5)c4C3)nc2C(=O)O)c(F)c1", "observed": "cell-free assay", "method": "competition with immobilised ligand", "concentration": "1 µM", "measurement": "remaining binding", "result": "93%"}
{"Structure (SMILES)": "CC(C)(C)c1nc2c(s1)c1nc(N)ncc1c1ccc(NS(=O)(=O)c3c(F)cccc3F)c(F)c12", "observed": "enzyme activity", "action": "inhibitor", "method": "radiometric", "concentration": "1 µM", "measurement": "remaining activity", "result": "98%"}
{"Structure (SMILES)": "O=C(NCc1ncc(C(F)(F)F)cc1Cl)c1ccc2c(c1)C1(CCS(=O)(=O)CC1)[C@H](C1CC1)N2S(=O)(=O)c1ccc(F)cc1", "observed": "cell-free assay", "method": "competition with immobilised ligand", "concentration": "1 µM", "measurement": "remaining binding", "result": "100%"}
{"Structure (SMILES)": "Nc1ncnc2occ(-c3ccc(NC(=O)Nc4cc(C(F)(F)F)ccc4F)cc3)c12", "observed": "cell-free assay", "action": "inhibitor", "concentration": "20 µM", "measurement": "remaining signal", "result": "42%"}
{"Structure (SMILES)": "COCCOc1nc(-c2ccc(Cl)nc2)nc2c1CN(C(=O)c1ncn3ccccc13)CC2", "observed": "cell-free assay", "method": "competition with immobilised ligand", "concentration": "0.1 µM", "measurement": "remaining binding", "result": "94%"}
{"Structure (SMILES)": "N#CC1c2c([nH]c3c(Cl)c(Cl)ccc23)C(=O)NC12CCCCC2 (racemic)", "observed": "thermal stability", "method": "DSF", "concentration": "10 µM", "measurement": "ΔTm", "result": "0.9 °C"}
